Measured values published in ChEMBL document CHEMBL1157618, “Noncovalent tripeptidyl benzyl- and cyclohexyl-amine inhibitors of the cysteine protease caspase-1” (J Med Chem, 2010).
Active and inactive are the calls of the source. No cut-off for these calls is given here.

System: HT-29
Assay: Cytotoxicity against human HT-29 cells at <=200 uM after 24 hrs by MTT assay
Assay type: functional, cell-based
Outline: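 HT29 colon cancer cells seeded at 1 × 10⁵ cells/well in RPMI 1640, adhered overnight at 37 °C, then exposed to various compound concentrations (up to 200 μM) for 24 h at 37 °C. MTT ([…] in RPMI 1640) added for 1 h at 37 °C; cells lysed, crystals dissolved in isopropanol, absorbance read at 570 nm.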

| SMILES | Activity |
| --- | --- |
| CC(C)[C@H](NC(=O)c1ccc2ccccc2c1)C(=O)N[C@@H](C)C(=O)N[C@@H](CC(=O)O)CN(C)C1CCCCC1 | Not toxic |
| CC(C)[C@H](NC(=O)c1ccc2ccccc2c1)C(=O)N[C@@H](C)C(=O)N[C@H](CNCc1ccccc1F)CC(=O)O | Not toxic |
| COc1ccccc1CNC[C@H](CC(=O)O)NC(=O)[C@H](C)NC(=O)[C@@H](NC(=O)c1ccc2ccccc2c1)C(C)C | Not toxic |
| CC(C)[C@H](NC(=O)c1ccc2ccccc2c1)C(=O)N[C@@H](C)C(=O)N[C@H](CNCc1ccccc1)CC(=O)O | Not toxic |
| CC(C)[C@H](NC(=O)c1ccc2ccccc2c1)C(=O)N[C@@H](C)C(=O)N[C@H](CNC1CCCCC1)CC(=O)O | Not toxic |
| CC(C)[C@H](NC(=O)c1ccc2ccccc2c1)C(=O)N[C@@H](C)C(=O)N[C@H](CCCc1ccccc1)CC(=O)O | Not toxic |
| CC(C)[C@H](NC(=O)c1ccc2ccccc2c1)C(=O)N[C@@H](C)C(=O)N[C@@H](CC(=O)O)CN(C)Cc1ccccc1 | Not toxic |
| CC(C)[C@H](NC(=O)c1ccc2ccccc2c1)C(=O)N[C@@H](C)C(=O)N[C@H](CNCc1ccccc1O)CC(=O)O | Not toxic |
| CC(C)[C@H](NC(=O)c1ccc2ccccc2c1)C(=O)N[C@@H](C)C(=O)N[C@H](CNCc1ccc(C(N)=O)cc1)CC(=O)O | Not toxic |
| CC(C)[C@H](NC(=O)c1ccc2ccccc2c1)C(=O)N[C@@H](C)C(=O)N[C@H](CNCc1ccc2c(c1)OCO2)CC(=O)O | Not toxic |
| CC(C)[C@H](NC(=O)c1ccc2ccccc2c1)C(=O)N[C@@H](C)C(=O)N[C@H](CNCc1ccc(O)cc1)CC(=O)O | Not toxic |

Molecular target: T1, Caspase-3 (Homo sapiens) (UniProt P42574)
T1 sequence (whole entry): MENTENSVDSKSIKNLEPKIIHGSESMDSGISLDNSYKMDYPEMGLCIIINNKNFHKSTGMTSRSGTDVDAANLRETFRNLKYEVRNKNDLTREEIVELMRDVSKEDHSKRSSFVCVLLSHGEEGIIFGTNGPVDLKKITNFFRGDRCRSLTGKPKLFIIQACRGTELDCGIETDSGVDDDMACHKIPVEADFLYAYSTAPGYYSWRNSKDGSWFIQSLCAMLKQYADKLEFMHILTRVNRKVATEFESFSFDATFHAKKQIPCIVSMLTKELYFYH
Assay: Inhibition of caspase 3

| SMILES | Activity |
| --- | --- |
| CC(C)[C@H](NC(=O)c1ccc2ccccc2c1)C(=O)N[C@@H](C)C(=O)N[C@H](CNCc1ccccc1O)CC(=O)O | inactive |
